Results from different studies.
Compare with care: the assays were run in different laboratories.
EIF2AK4 S808G: eIF-2-alpha kinase GCN2 (EIF2AK4, Homo sapiens, UniProt Q9P2K8, S808G)
EIF2AK4 S808G C-terminal kinase domain: eIF-2-alpha kinase GCN2, C-terminal kinase domain (EIF2AK4, Homo sapiens, UniProt Q9P2K8, S808G)

| SMILES | target | observed | method | concentration | remaining binding [%] |
| --- | --- | --- | --- | --- | --- |
| COc1ccnn2ncc(-c3ccnc(N(C)C)n3)c12 | EIF2AK4 S808G | binding | – | 1 µM | 93 |
| O=C(Nc1c[nH]nc1C(=O)NC1CCNCC1)c1cc(F)cc(F)c1 | EIF2AK4 S808G C-terminal kinase domain | binding | competition with immobilised ligand | 1 µM | 100 |
| c1cncc(-c2cccc(Nc3nccc(NC4CCCCC4)n3)c2)c1 | EIF2AK4 S808G C-terminal kinase domain | binding | competition with immobilised ligand | 10 µM | 100 |
| O=C(NCCCN1CCOCC1)c1ccc(Nc2nccc(-c3cc4ccccc4s3)n2)cc1 | EIF2AK4 S808G C-terminal kinase domain | binding | competition with immobilised ligand | 1 µM | 15 |
| CN(CCCC(F)(F)F)c1nccc(-c2cnn3ncccc23)n1 | EIF2AK4 S808G | binding | – | 1 µM | 99 |
| C[C@@H](c1ccc(-n2cnc3c(N)ncnc32)cc1)N1CCc2nn(C)c(Cc3ccccc3)c2C1=O | EIF2AK4 S808G C-terminal kinase domain | binding | competition with immobilised ligand | 0.1 µM | 98 |
| CN(c1nccc(-c2cnn3ncccc23)n1)C1CC1 | EIF2AK4 S808G | binding | – | 1 µM | 69 |
| O=C(NCCCN1CCOCC1)c1ccc(Nc2ncc(Cl)c(-c3ccc(Cl)s3)n2)cc1 | EIF2AK4 S808G C-terminal kinase domain | binding | competition with immobilised ligand | 1 µM | 0.35 |
| CN1CCN(c2ccc(Nc3nccc(-c4cccc([N+](=O)[O-])c4)n3)cc2C(F)(F)F)CC1 | EIF2AK4 S808G | binding | – | 10 µM | 0.2 |
| FC(F)(F)Oc1cccc(-c2cnc3ccc(-c4ccncc4)nn23)c1 | EIF2AK4 S808G | binding | competition with immobilised ligand | 5 µM | 35 |
| O=C(NS(=O)(=O)c1ccc(NCC2CCOCC2)c([N+](=O)[O-])c1)c1ccc(N2CCN(Cc3ccc(C(F)(F)F)cc3-c3ccc(Cl)cc3)CC2)cc1Oc1cnc2[nH]ccc2c1 | EIF2AK4 S808G C-terminal kinase domain | cell-free assay | competition with immobilised ligand | 1 µM | 85 |
| O=C(c1ccc(Nc2ncc(Cl)c(-c3ccc(Cl)s3)n2)cc1)N1CCC(N2CCCC2)CC1 | EIF2AK4 S808G C-terminal kinase domain | binding | competition with immobilised ligand | 1 µM | 0.25 |
| C[C@H](NC(=O)c1cnc2n1[C@](C)(Cc1ccc(C#N)cc1)C(=O)N2c1cc(Cl)c(F)c(Cl)c1)C(=O)NC1(c2ccccn2)CC1 | EIF2AK4 S808G C-terminal kinase domain | cell-free assay | competition with immobilised ligand | 1 µM | 100 |
| N[C@H]1CCN(c2nccc(-c3cnn4ncccc34)n2)C1 | EIF2AK4 S808G | binding | – | 1 µM | 100 |
| O=C(O)[C@H]1[C@H](Cn2nnc3ccccc3c2=O)CC[C@@H]1C(=O)c1ccc(OCCC2CCOCC2)cc1 | EIF2AK4 S808G C-terminal kinase domain | cell-free assay | competition with immobilised ligand | 1 µM | 55 |
| Cc1cnn2ncc(-c3ccnc(N(C)C)n3)c2c1 | EIF2AK4 S808G | binding | – | 1 µM | 96 |
| CCC(=N\O)/C(C)=C/c1ccc(F)cc1 | EIF2AK4 S808G C-terminal kinase domain | cell-free assay | competition with immobilised ligand | 1 µM | 70 |
| C[C@@H]1CCN(c2nccc(-c3cnn4ncccc34)n2)C1 | EIF2AK4 S808G | binding | – | 1 µM | 78 |
| Cn1nc(C(F)(F)F)cc1-c1cnc(N2CCc3cc(S(=O)(=O)Nc4c(F)cc(Cl)cc4F)cc(N4CCCC4=O)c32)nc1 | EIF2AK4 S808G C-terminal kinase domain | cell-free assay | competition with immobilised ligand | 1 µM | 100 |
| CNC(=O)[C@@H]1CC[C@@H](n2c(-c3ccc4cnccc4c3)nc3ccc(C(=O)NCc4cccc(C(N)=O)c4)cc32)C1 | EIF2AK4 S808G C-terminal kinase domain | binding | competition with immobilised ligand | 1 µM | 82 |
| c1cnn2ncc(-c3ccnc(N4CCC45COC5)n3)c2c1 | EIF2AK4 S808G | binding | – | 1 µM | 100 |
| C[C@@H](c1cccc(C#N)c1)n1cc(Cl)cc(C(N)=O)c1=N | EIF2AK4 S808G C-terminal kinase domain | cell-free assay | competition with immobilised ligand | 1 µM | 50 |
